According to ChEMBL document CHEMBL1151249, “Cytotoxic and antimicrobial constituents of the bark of Diospyros maritima collected in two geographical locations in Indonesia” (J Nat Prod, 2004):
Converted amounts (≈) assume the structure as drawn.

How the values were obtained:
KB = test: Cytotoxicity against human KB cells; assay type: functional, cell-based
Lu1 = test: Cytotoxicity against human Lu1 cells; assay type: functional; settings: read-out: ED50 (the source's name)
LNCaP = test: Cytotoxicity against human LNCAP cells; assay type: functional; settings: read-out: ED50 (the source's name)
[1] = Cytotoxicity against human HUVEC; assay type: cell-based; settings: HUVEC cells, read-out: ED50 (the source's name)
Micrococcus luteus [2] = test: Antimicrobial activity against Micrococcus luteus after 18 hrs by zone-of-inhibition assay; assay type: functional, organism-based
Micrococcus luteus [3] = test: Antimicrobial activity against Micrococcus luteus assessed as 99.9 % growth inhibition after 18 hrs by zone-of-inhibition assay; assay type: functional
Staphylococcus aureus [4] = test: Antimicrobial activity against Staphylococcus aureus after 18 hrs by zone-of-inhibition assay; assay type: functional, organism-based
Staphylococcus aureus [5] = test: Antimicrobial activity against Staphylococcus aureus assessed as 99.9 % growth inhibition after 18 hrs by zone-of-inhibition assay; assay type: functional
[6] = tested on: Mycolicibacterium smegmatis; test: Antimicrobial activity against Mycobacterium smegmatis after 18 hrs by zone-of-inhibition assay; assay type: functional, organism-based
[7] = tested on: Mycolicibacterium smegmatis; test: Antimicrobial activity against Mycobacterium smegmatis assessed as 99.9 % growth inhibition after 18 hrs by zone-of-inhibition assay; assay type: functional
Mycobacterium avium [8] = test: Antimicrobial activity against Mycobacterium avium after 18 hrs by zone-of-inhibition assay; assay type: functional, organism-based
Candida albicans [9] = test: Antifungal activity against Candida albicans after 18 hrs by zone-of-inhibition assay; assay type: functional, organism-based; settings: for IC50: Candida albicans, 18 h
Cryptococcus neoformans [10] = test: Antifungal activity against Cryptococcus neoformans after 18 hrs by zone-of-inhibition assay; assay type: functional, organism-based; settings: for IC50: Cryptococcus neoformans, 18 h
Cryptococcus neoformans [11] = test: Antifungal activity against Cryptococcus neoformans assessed as 99.9 % growth inhibition after 18 hrs by zone-of-inhibition assay; assay type: functional
Saccharomyces cerevisiae [12] = test: Antifungal activity against Saccharomyces cerevisiae after 18 hrs by zone-of-inhibition assay; assay type: functional, organism-based
Saccharomyces cerevisiae [13] = test: Antifungal activity against Saccharomyces cerevisiae assessed as 99.9 % growth inhibition after 18 hrs by zone-of-inhibition assay; assay type: functional
Aspergillus niger [14] = test: Antifungal activity against Aspergillus niger after 18 hrs by zone-of-inhibition assay; assay type: functional, organism-based
Aspergillus niger [15] = test: Antifungal activity against Aspergillus niger assessed as 99.9 % growth inhibition after 18 hrs by zone-of-inhibition assay; assay type: functional
Candida albicans [16] = test: Antimicrobial activity against Candida albicans assessed as 99.9 % growth inhibition after 18 hrs by zone-of-inhibition assay; assay type: functional
Mycobacterium avium [17] = test: Antimicrobial activity against Mycobacterium avium assessed as 99.9 % growth inhibition after 18 hrs by zone-of-inhibition assay; assay type: functional
Mus musculus [18] = test: Toxicity in human KB cell xenografted mouse assessed as body weight loss at 5 mg/kg; assay type: organism-based; set-up: dose 5 mg/kg; settings: in vivo
Outline: (§1)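 In vivo hollow fiber assay in mice, with KB, LNCaP or Lu1 cancer cells at intraperitoneal and subcutaneous sites. Doses ranged from 1.25 to 10 mg/kg, with six mice per dose group. Body weight and deaths were recorded alongside tumor-cell growth inhibition.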

Mus musculus [19] = test: Toxicity in human LNCaP cell xenografted mouse assessed as body weight loss at 5 mg/kg; assay type: organism-based; set-up: dose 5 mg/kg; settings: in vivo; outline: as §1
Mus musculus [20] = test: Toxicity in human LU1 cell xenografted mouse assessed as body weight loss at 5 mg/kg; assay type: organism-based; set-up: dose 5 mg/kg; settings: in vivo; outline: as §1
[21] = read-out: ED50 (the source's name)

Row | Compound | EC50 (KB; [21]) [µg/mL] | EC50 (Lu1) [µg/mL] | EC50 (LNCaP) [µg/mL] | CC50 [1] [µg/mL] | IC50 (Micrococcus luteus [2]) [µg/mL] | Activity (Micrococcus luteus [3]) [µg/mL] | IC50 (Staphylococcus aureus [4]) [µg/mL] | Activity (Staphylococcus aureus [5]) [µg/mL] | IC50 [6] [µg/mL] | Activity [7] [µg/mL] | IC50 (Mycobacterium avium [8]) [µg/mL] | IC50 (Candida albicans [9]) [µg/mL] | IC50 (Cryptococcus neoformans [10]) [µg/mL] | Activity (Cryptococcus neoformans [11]) [µg/mL] | IC50 (Saccharomyces cerevisiae [12]) [µg/mL] | Activity (Saccharomyces cerevisiae [13]) [µg/mL] | IC50 (Aspergillus niger [14]) [µg/mL] | Activity (Aspergillus niger [15]) [µg/mL] | Activity (Candida albicans [16]) [µg/mL] | further results
1 | COc1c(O)cc2ccc(=O)oc2c1OC | > 5 | > 5 | > 5 | > 5 | > 1000 | >1000 | > 1000 | >1000 | > 1000 | >1000 | > 1000 | > 1000 | > 1000 | >1000 | > 1000 | >1000 | > 1000 | >1000 | >1000 | –
2 | COC1=CC(=O)c2c(O)cc(C)cc2C1=O | 1.9 (≈ 8.71 µM) | 0.2 (≈ 0.917 µM) | 3.4 (≈ 15.6 µM) | 2 (≈ 9.17 µM) | 50 (≈ 229 µM) | 800 | 200 (≈ 917 µM) | 400 | 50 (≈ 229 µM) | 800 | 50 (≈ 229 µM) | 100 (≈ 458 µM) | 50 (≈ 229 µM) | 200 | 50 (≈ 229 µM) | 200 | 100 (≈ 458 µM) | >1000 | 800 | –
3 | CC12C(=O)c3cccc(O)c3C(=O)C1CC1=C2C(=O)c2c(O)cccc2C1=O (centres undefined) [ZEYLANONE] | 2.1 (≈ 5.61 µM) | 14.5 (≈ 38.7 µM) | 3.3 (≈ 8.82 µM) | 3.3 (≈ 8.82 µM) | 50 (≈ 134 µM) | >800 | 6 (≈ 16 µM) | >800 | 50 (≈ 134 µM) | 400 | 200 (≈ 534 µM) | 3 (≈ 8.01 µM) | 10 (≈ 26.7 µM) | 100 | 10 (≈ 26.7 µM) | 500 | 30 (≈ 80.1 µM) | >800 | 3 | –
4 | COC(=O)c1c(O)cc(C)cc1O | > 5 | > 5 | > 5 | > 5 | > 1000 | >1000 | > 1000 | >1000 | > 1000 | >1000 | > 1000 | > 1000 | > 1000 | >1000 | > 1000 | >1000 | > 1000 | >1000 | >1000 | –
5 | CC[C@@]1(O)C(=O)OCc2c1cc1n(c2=O)Cc2cc3ccccc3nc2-1 [CAMPTOTHECIN] | – | – | – | – | – | – | – | – | – | – | – | – | – | – | – | – | – | – | – | EC50 (KB; read-out: EC50): 0.01 µg/mL (≈ 0.0287 µM)
6 | C=C(C)[C@@H]1CC[C@]2(C)CC[C@]3(C)[C@H](CC[C@@H]4[C@@]5(C)CC[C@H](O)C(C)(C)[C@@H]5CC[C@]43C)[C@@H]12 [LUPEOL] | > 5 | > 5 | > 5 | > 5 | > 1000 | >1000 | > 1000 | >1000 | > 1000 | >1000 | > 1000 | > 1000 | > 1000 | >1000 | > 1000 | >1000 | > 1000 | >1000 | >1000 | –
7 | COc1cc2c[n+](C)c3c4cc5c(cc4ccc3c2cc1OC)OCO5.[Cl-] [NITIDINE CHLORIDE] | – | – | – | – | 200 | 5000 | 300 | 5000 | 1000 | >5000 | 3000 | – | – | 300 | 300 | 3000 | 3000 | >5000 | 200 | Activity (Candida albicans [9]): 20 µg/mL; Activity (Cryptococcus neoformans [10]): 80 µg/mL
8 | C=C(C)[C@@H]1CC[C@]2(CO)CC[C@]3(C)[C@H](CC[C@@H]4[C@@]5(C)CC[C@H](O)C(C)(C)[C@@H]5CC[C@]43C)[C@@H]12 [BETULIN] | > 5 | > 5 | > 5 | > 5 | – | – | – | – | – | – | – | – | – | – | – | – | – | – | – | –
9 | Cc1cc(O)c2c(c1)C(=O)C=CC2=O [RAMENTACEONE] | 4.1 (≈ 21.8 µM) | 13.2 (≈ 70.1 µM) | 3.7 (≈ 19.7 µM) | 5.7 (≈ 30.3 µM) | 20 (≈ 106 µM) | 1000 | 200 (≈ 1060 µM) | >1000 | 40 (≈ 213 µM) | 600 | 5 (≈ 26.6 µM) | 0.3 (≈ 1.59 µM) | 0.3 (≈ 1.59 µM) | 1 | 0.3 (≈ 1.59 µM) | 1 | 5 (≈ 26.6 µM) | 300 | 20 | –
10 | CC1=CC(=O)c2c(ccc(C3=C(C)C(=O)c4cccc(O)c4C3=O)c2O)C1=O [CHITRANONE] | 0.3 (≈ 0.801 µM) | 1.1 (≈ 2.94 µM) | 2.2 (≈ 5.88 µM) | 2.1 (≈ 5.61 µM) | 10 (≈ 26.7 µM) | >1000 | 90 (≈ 240 µM) | >1000 | 6 (≈ 16 µM) | 20 | 5 (≈ 13.4 µM) | 10 (≈ 26.7 µM) | 3 (≈ 8.01 µM) | 10 | 3 (≈ 8.01 µM) | 10 | 6 (≈ 16 µM) | >1000 | >1000 | Activity (Mycobacterium avium [17]): 90 µg/mL
11 | Cc1cc(O)c2c(c1)[C@@H](O)CCC2=O [4S-SHINANOLONE] | > 5 | > 5 | > 5 | > 5 | > 1000 | >1000 | > 1000 | >1000 | > 1000 | >1000 | > 1000 | > 1000 | > 1000 | >1000 | > 1000 | >1000 | > 1000 | >1000 | >1000 | –
12 | CC1=CC(=O)c2c(O)cccc2C1=O [PLUMBAGIN] | 0.3 (≈ 1.59 µM) | 0.3 (≈ 1.59 µM) | 0.4 (≈ 2.13 µM) | 0.4 (≈ 2.13 µM) | 80 (≈ 425 µM) | 600 | 100 (≈ 531 µM) | 600 | 300 (≈ 1590 µM) | >1000 | 600 (≈ 3190 µM) | 9 (≈ 47.8 µM) | 20 (≈ 106 µM) | 40 | 10 (≈ 53.1 µM) | 40 | 20 (≈ 106 µM) | 400 | >1000 | Activity (Mycobacterium avium [17]): >1000 µg/mL; Activity (Mus musculus [18]): Toxic; Activity (Mus musculus [19]): Toxic; Activity (Mus musculus [20]): Toxic
13 | COc1cc2ccc(=O)oc2cc1O [SCOPOLETIN] | > 5 | > 5 | > 5 | > 5 | > 1000 | >1000 | > 1000 | >1000 | > 1000 | >1000 | > 1000 | > 1000 | > 1000 | >1000 | > 1000 | >1000 | > 1000 | >1000 | >1000 | –
14 | COC1=CC(=O)c2cc(C)cc(O)c2C1=O | 2.4 (≈ 11 µM) | 1.8 (≈ 8.25 µM) | 4.1 (≈ 18.8 µM) | 5.5 (≈ 25.2 µM) | 700 (≈ 3210 µM) | >1000 | > 1000 | >1000 | > 1000 | >1000 | 700 (≈ 3210 µM) | > 1000 | > 1000 | >1000 | > 1000 | >1000 | > 1000 | >1000 | >1000 | –
